# Measured values as given in ChEMBL document CHEMBL4689842, “EUbOPEN Chemogenomics Library wave 1” (2021).
# Test system: U2OS
# Assay: Multiplex assay against U2OS
# Assay type: toxicity, cell-based
# Conditions: human
# Outline: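 With compound added, live cells were imaged on a CQ1 microscope at 37°C and 5% CO2; staining with Hoechst33342, BioTracker Green Microtubule Cytoskeleton Dye, MitoTracker Red and Annexin V Alexa Fluor 680 had been done at seeding. The CellPathfinder machine-learning gating scheme split cells into Hoechst high-intensity objects or normal cells, normal cells into healthy, pyknosed or fragmented nuclei, and pyknosed cells into mitotic or apoptotic. The tubulin, mitochondrial-mass and membrane-permeability phenotypes are per cents of healthy-nucleus cells.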
# [1] = 12 h, 1 µM, compound concentration 1 uM, replicate 1
# [2] = 12 h, 1 µM, compound concentration 1 uM, replicate 2
# [3] = 12 h, 10 µM, compound concentration 10 uM, replicate 1
# [4] = 12 h, 10 µM, compound concentration 10 uM, replicate 2
# [5] = 24 h, 1 µM, compound concentration 1 uM, replicate 1
# [6] = 24 h, 1 µM, compound concentration 1 uM, replicate 2
# [7] = 24 h, 10 µM, compound concentration 10 uM, replicate 1
# [8] = 24 h, 10 µM, compound concentration 10 uM, replicate 2
# [9] = 48 h, 1 µM, compound concentration 1 uM, replicate 1
# [10] = 48 h, 1 µM, compound concentration 1 uM, replicate 2
# [11] = 48 h, 10 µM, compound concentration 10 uM, replicate 1
# [12] = 48 h, 10 µM, compound concentration 10 uM, replicate 2
smiles,measurement,setting,value
Cc1cc(C)cc(-c2cnc3cc(Cl)c(-c4cccc(O)c4)cc3c2OCCCN)c1,Population Apoptotic (%),[1],36%
same,Population Fragmented Nuclei (%),[1],11%
same,Population Healthy Nuclei (%),[1],75%
same,Population Hoechst High Intensity Objects (%),[1],6%
same,Population Membrane Permeable-Phenotype (%),[1],5%
same,Population Mitochondria Different-Phenotype (%),[1],76%
same,Population Mitotic Cells (%),[1],64%
same,Population Normal (%),[1],93%
same,Population Pyknosed Nuclei (%),[1],12%
same,Population Tubulin-Different-Phenotype (%),[1],88%
same,Total Cell Count,[1],132
same,Population Apoptotic (%),[2],44%
same,Population Healthy Nuclei (%),[2],72%
same,Population Hoechst High Intensity Objects (%),[2],10%
same,Population Membrane Permeable-Phenotype (%),[2],2%
same,Population Mitochondria Different-Phenotype (%),[2],82%
same,Population Mitotic Cells (%),[2],55%
same,Population Normal (%),[2],90%
same,Population Pyknosed Nuclei (%),[2],16%
same,Population Tubulin-Different-Phenotype (%),[2],56%
same,Total Cell Count,[2],68
same,Population Apoptotic (%),[3],90%
same,Population Fragmented Nuclei (%),[3],33%
same,Population Healthy Nuclei (%),[3],1%
same,Population Hoechst High Intensity Objects (%),[3],14%
same,Population Membrane Permeable-Phenotype (%),[3],50%
same,Population Mitochondria Different-Phenotype (%),[3],50%
same,Population Mitotic Cells (%),[3],9%
same,Population Normal (%),[3],85%
same,Population Pyknosed Nuclei (%),[3],64%
same,Population Tubulin-Different-Phenotype (%),[3],50%
same,Total Cell Count,[3],207
same,Population Apoptotic (%),[4],70%
same,Population Fragmented Nuclei (%),[4],16%
same,Population Healthy Nuclei (%),[4],32%
same,Population Hoechst High Intensity Objects (%),[4],8%
same,Population Membrane Permeable-Phenotype (%),[4],90%
same,Population Mitochondria Different-Phenotype (%),[4],95%
same,Population Mitotic Cells (%),[4],29%
same,Population Normal (%),[4],91%
same,Population Pyknosed Nuclei (%),[4],50%
same,Population Tubulin-Different-Phenotype (%),[4],100%
same,Total Cell Count,[4],60
same,Population Apoptotic (%),[5],35%
same,Population Fragmented Nuclei (%),[5],7%
same,Population Healthy Nuclei (%),[5],77%
same,Population Hoechst High Intensity Objects (%),[5],5%
same,Population Membrane Permeable-Phenotype (%),[5],6%
same,Population Mitochondria Different-Phenotype (%),[5],75%
same,Population Mitotic Cells (%),[5],64%
same,Population Normal (%),[5],94%
same,Population Pyknosed Nuclei (%),[5],14%
same,Population Tubulin-Different-Phenotype (%),[5],68%
same,Total Cell Count,[5],131
same,Population Apoptotic (%),[6],62%
same,Population Fragmented Nuclei (%),[6],11%
same,Population Healthy Nuclei (%),[6],75%
same,Population Hoechst High Intensity Objects (%),[6],3%
same,Population Membrane Permeable-Phenotype (%),[6],2%
same,Population Mitochondria Different-Phenotype (%),[6],78%
same,Population Mitotic Cells (%),[6],37%
same,Population Normal (%),[6],96%
same,Population Pyknosed Nuclei (%),[6],13%
same,Population Tubulin-Different-Phenotype (%),[6],28%
same,Total Cell Count,[6],66
same,Population Apoptotic (%),[7],86%
same,Population Fragmented Nuclei (%),[7],33%
same,Population Healthy Nuclei (%),[7],2%
same,Population Hoechst High Intensity Objects (%),[7],15%
same,Population Membrane Permeable-Phenotype (%),[7],66%
same,Population Mitochondria Different-Phenotype (%),[7],66%
same,Population Mitotic Cells (%),[7],13%
same,Population Normal (%),[7],84%
same,Population Pyknosed Nuclei (%),[7],63%
same,Population Tubulin-Different-Phenotype (%),[7],66%
same,Total Cell Count,[7],200
same,Population Apoptotic (%),[8],93%
same,Population Fragmented Nuclei (%),[8],24%
same,Population Healthy Nuclei (%),[8],3%
same,Population Hoechst High Intensity Objects (%),[8],7%
same,Population Membrane Permeable-Phenotype (%),[8],50%
same,Population Mitochondria Different-Phenotype (%),[8],50%
same,Population Mitotic Cells (%),[8],6%
same,Population Normal (%),[8],92%
same,Population Pyknosed Nuclei (%),[8],72%
same,Population Tubulin-Different-Phenotype (%),[8],50%
same,Total Cell Count,[8],63
same,Population Apoptotic (%),[9],48%
same,Population Fragmented Nuclei (%),[9],8%
same,Population Healthy Nuclei (%),[9],75%
same,Population Hoechst High Intensity Objects (%),[9],1%
same,Population Membrane Permeable-Phenotype (%),[9],3%
same,Population Mitochondria Different-Phenotype (%),[9],47%
same,Population Mitotic Cells (%),[9],51%
same,Population Normal (%),[9],98%
same,Population Pyknosed Nuclei (%),[9],15%
same,Population Tubulin-Different-Phenotype (%),[9],32%
same,Total Cell Count,[9],127
same,Population Apoptotic (%),[10],54%
same,Population Fragmented Nuclei (%),[10],11%
same,Population Healthy Nuclei (%),[10],73%
same,Population Hoechst High Intensity Objects (%),[10],5%
same,Population Membrane Permeable-Phenotype (%),[10],5%
same,Population Mitochondria Different-Phenotype (%),[10],41%
same,Population Mitotic Cells (%),[10],45%
same,Population Normal (%),[10],95%
same,Population Pyknosed Nuclei (%),[10],14%
same,Population Tubulin-Different-Phenotype (%),[10],16%
same,Total Cell Count,[10],73
same,Population Apoptotic (%),[11],83%
same,Population Fragmented Nuclei (%),[11],30%
same,Population Healthy Nuclei (%),[11],3%
same,Population Hoechst High Intensity Objects (%),[11],20%
same,Population Membrane Permeable-Phenotype (%),[11],75%
same,Population Mitochondria Different-Phenotype (%),[11],75%
same,Population Mitotic Cells (%),[11],16%
same,Population Normal (%),[11],79%
same,Population Pyknosed Nuclei (%),[11],65%
same,Population Tubulin-Different-Phenotype (%),[11],75%
same,Total Cell Count,[11],270
same,Population Apoptotic (%),[12],96%
same,Population Fragmented Nuclei (%),[12],33%
same,Population Healthy Nuclei (%),[12],12%
same,Population Hoechst High Intensity Objects (%),[12],17%
same,Population Membrane Permeable-Phenotype (%),[12],100%
same,Population Mitochondria Different-Phenotype (%),[12],100%
same,Population Mitotic Cells (%),[12],3%
same,Population Normal (%),[12],82%
same,Population Pyknosed Nuclei (%),[12],54%
same,Population Tubulin-Different-Phenotype (%),[12],100%
same,Total Cell Count,[12],80
CC(C)(O)CNc1ncc(-c2ccnc(Nc3ccnc(Cl)c3)n2)c(CC2CC2)n1,Population Apoptotic (%),[1],44%
same,Population Fragmented Nuclei (%),[1],9%
same,Population Healthy Nuclei (%),[1],71%
same,Population Hoechst High Intensity Objects (%),[1],3%
same,Population Membrane Permeable-Phenotype (%),[1],8%
same,Population Mitochondria Different-Phenotype (%),[1],24%
same,Population Mitotic Cells (%),[1],55%
same,Population Normal (%),[1],96%
same,Population Pyknosed Nuclei (%),[1],18%
same,Population Tubulin-Different-Phenotype (%),[1],19%
same,Total Cell Count,[1],182
same,Population Apoptotic (%),[2],9%
same,Population Healthy Nuclei (%),[2],78%
same,Population Hoechst High Intensity Objects (%),[2],5%
same,Population Membrane Permeable-Phenotype (%),[2],5%
same,Population Mitochondria Different-Phenotype (%),[2],17%
same,Population Mitotic Cells (%),[2],90%
same,Population Normal (%),[2],94%
same,Population Pyknosed Nuclei (%),[2],12%
same,Population Tubulin-Different-Phenotype (%),[2],14%
same,Total Cell Count,[2],97
same,Population Apoptotic (%),[3],50%
same,Population Fragmented Nuclei (%),[3],18%
same,Population Healthy Nuclei (%),[3],42%
same,Population Hoechst High Intensity Objects (%),[3],14%
same,Population Membrane Permeable-Phenotype (%),[3],24%
same,Population Mitochondria Different-Phenotype (%),[3],90%
same,Population Mitotic Cells (%),[3],50%
same,Population Normal (%),[3],85%
same,Population Pyknosed Nuclei (%),[3],38%
same,Population Tubulin-Different-Phenotype (%),[3],100%
same,Total Cell Count,[3],202
same,Population Apoptotic (%),[4],15%
same,Population Fragmented Nuclei (%),[4],10%
same,Population Healthy Nuclei (%),[4],64%
same,Population Hoechst High Intensity Objects (%),[4],7%
same,Population Membrane Permeable-Phenotype (%),[4],28%
same,Population Mitochondria Different-Phenotype (%),[4],96%
same,Population Mitotic Cells (%),[4],84%
same,Population Normal (%),[4],92%
same,Population Pyknosed Nuclei (%),[4],26%
same,Total Cell Count,[4],93
same,Population Apoptotic (%),[5],35%
same,Population Fragmented Nuclei (%),[5],6%
same,Population Healthy Nuclei (%),[5],75%
same,Population Hoechst High Intensity Objects (%),[5],3%
same,Population Membrane Permeable-Phenotype (%),[5],5%
same,Population Mitochondria Different-Phenotype (%),[5],22%
same,Population Mitotic Cells (%),[5],64%
same,Population Normal (%),[5],96%
same,Population Pyknosed Nuclei (%),[5],18%
same,Population Tubulin-Different-Phenotype (%),[5],10%
same,Total Cell Count,[5],196
same,Population Apoptotic (%),[6],20%
same,Population Fragmented Nuclei (%),[6],11%
same,Population Healthy Nuclei (%),[6],74%
same,Population Hoechst High Intensity Objects (%),[6],4%
same,Population Membrane Permeable-Phenotype (%),[6],10%
same,Population Mitochondria Different-Phenotype (%),[6],20%
same,Population Mitotic Cells (%),[6],80%
same,Population Normal (%),[6],95%
same,Population Pyknosed Nuclei (%),[6],15%
same,Population Tubulin-Different-Phenotype (%),[6],16%
same,Total Cell Count,[6],136
same,Population Apoptotic (%),[7],52%
same,Population Fragmented Nuclei (%),[7],26%
same,Population Healthy Nuclei (%),[7],22%
same,Population Hoechst High Intensity Objects (%),[7],12%
same,Population Membrane Permeable-Phenotype (%),[7],47%
same,Population Mitochondria Different-Phenotype (%),[7],100%
same,Population Mitotic Cells (%),[7],47%
same,Population Normal (%),[7],87%
same,Population Pyknosed Nuclei (%),[7],51%
same,Population Tubulin-Different-Phenotype (%),[7],100%
same,Total Cell Count,[7],240
same,Population Apoptotic (%),[8],47%
same,Population Fragmented Nuclei (%),[8],14%
same,Population Healthy Nuclei (%),[8],40%
same,Population Hoechst High Intensity Objects (%),[8],14%
same,Population Mitochondria Different-Phenotype (%),[8],89%
same,Population Mitotic Cells (%),[8],52%
same,Population Normal (%),[8],85%
same,Population Pyknosed Nuclei (%),[8],44%
same,Total Cell Count,[8],105
same,Population Apoptotic (%),[9],45%
same,Population Fragmented Nuclei (%),[9],6%
same,Population Hoechst High Intensity Objects (%),[9],2%
same,Population Membrane Permeable-Phenotype (%),[9],9%
same,Population Mitochondria Different-Phenotype (%),[9],10%
same,Population Mitotic Cells (%),[9],54%
same,Population Normal (%),[9],97%
same,Population Pyknosed Nuclei (%),[9],17%
same,Population Tubulin-Different-Phenotype (%),[9],7%
same,Total Cell Count,[9],130
same,Population Apoptotic (%),[10],50%
same,Population Fragmented Nuclei (%),[10],13%
same,Population Healthy Nuclei (%),[10],76%
same,Population Hoechst High Intensity Objects (%),[10],3%
same,Population Membrane Permeable-Phenotype (%),[10],17%
same,Population Mitochondria Different-Phenotype (%),[10],24%
same,Population Mitotic Cells (%),[10],50%
same,Population Normal (%),[10],96%
same,Population Pyknosed Nuclei (%),[10],10%
same,Population Tubulin-Different-Phenotype (%),[10],22%
same,Total Cell Count,[10],90
same,Population Apoptotic (%),[11],82%
same,Population Fragmented Nuclei (%),[11],35%
same,Population Healthy Nuclei (%),[11],12%
same,Population Hoechst High Intensity Objects (%),[11],15%
same,Population Membrane Permeable-Phenotype (%),[11],50%
same,Population Mitochondria Different-Phenotype (%),[11],90%
same,Population Mitotic Cells (%),[11],17%
same,Population Normal (%),[11],84%
same,Population Pyknosed Nuclei (%),[11],51%
same,Population Tubulin-Different-Phenotype (%),[11],100%
same,Total Cell Count,[11],308
same,Population Apoptotic (%),[12],61%
same,Population Fragmented Nuclei (%),[12],19%
same,Population Healthy Nuclei (%),[12],23%
same,Population Hoechst High Intensity Objects (%),[12],17%
same,Population Membrane Permeable-Phenotype (%),[12],100%
same,Population Mitochondria Different-Phenotype (%),[12],100%
same,Population Mitotic Cells (%),[12],38%
same,Population Normal (%),[12],82%
same,Population Pyknosed Nuclei (%),[12],56%
same,Total Cell Count,[12],141
